Screening data from PubChem.
CXCR6 block = blocks human CXCR6 beta-arrestin recruitment; O00574; CHO-K1 PathHunter CXCR6 beta-arrestin, luminescence; inhibition, % at 20 µM; 0.36% of 360,000 active; AID 602244; in the data active = inhibition above about 34%, passing the limit was not always enough;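 note: antagonist mode with CXCL16 agonist at 10 nM final; 0% = 10 nM CXCL16 with DMSO and 100% = unstimulated wells without agonist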
APJ antag = blocks the human apelin receptor APJ; P35414; CHO-K1 APJ beta-arrestin complementation, luminescence; inhibition, % at 20 µM; 0.32% of 330,000 active;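 active = inhibition above about 40% at 20 µM, limit read from the data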;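 note: cells challenged with 10 nM apelin-13 agonist together with compound; plate controls were apelin-13 plus DMSO wells for no effect and DMSO wells lacking apelin-13 for full effect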
APJ agonist = agonists of human APJ apelin receptor; P35414; CHO-K1 APJ PathHunter beta-arrestin, luminescence; 0% DMSO wells, 100% apelin; activation, % at 20 µM; 0.11% of 330,000 active;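 active = activation more than six SD over the plate average, tested at 20 µM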;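 note: 0% = DMSO alone and 100% = apelin-13 at 10 nM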
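Incubation: overnight seeding, 90 min compound at 25 °C, 1 h detection; test system: PathHunter CHO-K1 APJ (AGTRL-1) beta-arrestin reporter cells; amount: 1000 cells/well; doses: one dose, 20 µM compound, 1% DMSO; measured by: beta-gal luminescence; measure: agonist-driven arrestin binding to APJ; benchmarks: negative DMSO alone, positive Apelin-13 at 10 nM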
EBI2 antag = EBI2 (human) antagonism; 0.81% of 360,000 active; AID 651636; EBI2 beta-arrestin recruitment, luminescence, 7a,25-OHC stimulated; inhibition, % at 5 µM; in the data active = inhibition above about 38%;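 note: enzyme fragment complementation signal reports receptor beta-arrestin coupling in cells; 0% = agonist plus DMSO wells and 100% = wells without agonist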
Target sequence (P32249 whole entry, looked up, the tested form may be a part): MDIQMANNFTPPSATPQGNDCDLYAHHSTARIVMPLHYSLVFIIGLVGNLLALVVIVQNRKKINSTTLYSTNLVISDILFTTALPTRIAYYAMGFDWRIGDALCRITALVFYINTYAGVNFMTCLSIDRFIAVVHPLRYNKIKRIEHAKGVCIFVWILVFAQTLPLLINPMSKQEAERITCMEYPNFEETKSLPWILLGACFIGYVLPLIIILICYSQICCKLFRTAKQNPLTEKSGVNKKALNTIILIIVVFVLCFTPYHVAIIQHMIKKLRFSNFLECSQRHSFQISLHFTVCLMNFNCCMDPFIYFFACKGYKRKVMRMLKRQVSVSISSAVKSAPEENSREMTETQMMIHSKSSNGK
CCR6 antag = blocks CCL20-driven beta-arrestin recruitment at human CCR6. P51684. inhibition, % at 20 µM. CHO-K1 CCR6 PathHunter beta-arrestin, luminescence, CCL20-stimulated. AID 493098. 0.49% of 340,000 active;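 active = compounds whose inhibition of the agonist-driven luminescence signal at 20 µM reaches about 50%, limit read from the data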;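 note: cells stimulated with CCL20 at 14 nM final; plate controls were DMSO with CCL20 for no effect and DMSO without agonist for full effect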
EBI2 conf = confirmation of human EBI2 receptor antagonists. 29% of 2,400 active. shares compounds with EBI2 antag. EBI2 beta-arrestin luminescence, 7a,25-OHC antagonism. inhibition, % at 5 µM;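 active = inhibition of at least 50%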
EBI2 agonist = activates EBI2, counter-screen for EBI2 antagonists. EBI2-expressing cells, agonist mode, luminescence, 60 min; 0% vehicle, 100% 7α,25-dihydroxycholesterol control. AID 652000. activation, % at 5 µM. shares compounds with EBI2 antag. 2,400 tested, under 10 active;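 active = activation of at least 50%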
bGal counter = inhibits E. coli beta-galactosidase, counter-screen for EBI2 antagonists. 1% of 2,400 active. shares compounds with EBI2 antag. inhibition, % at 5 µM. purified beta-galactosidase, luminescent Galacton Star, 15 min. AID 652176;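 active = replicate-average signal at least 3 plate SD below neutral wells, shown as high inhibition, flagging enzyme-inhibiting false positives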;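 note: 0% = DMSO wells with enzyme and 100% = wells lacking enzyme; higher means stronger loss of beta-gal luminescence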
* hit, by the source's call; nt = not tested or not shown. A selection: hits, their analogues and other compounds. The true share with any hit is near 1.5%.

SMILES	CXCR6 block	APJ antag	APJ agonist	EBI2 antag	CCR6 antag	EBI2 conf	EBI2 agonist	bGal counter
Cc1cc(C#N)c(C)c(SCc2[nH]nc3c2C(c2ccccc2)C(C#N)=C(N)O3)n1 (stereo not drawn)	8	4	-1	68*	20	55*	0	7
Cc1nc2ccccc2c(=O)n1-c1cccc(NC(=O)c2cccs2)c1	-3	-2	13	-4	-2	nt	nt	nt
COc1ccc(-n2nnnc2C(c2ccccc2)N2CCN(C/C=C/c3ccccc3)CC2)cc1 (stereo not drawn)	9	nt	nt	53*	nt	41	1	-1
OC(COc1ccc(Br)cc1)Cn1ccnc1 (stereo not drawn)	4	2	-2	7	4	nt	nt	nt
COCCCn1cc(CN2CC(N3CCN(Cc4ccccc4F)CC3)CS2(=O)=O)nn1 (stereo not drawn)	0	nt	nt	1	nt	nt	nt	nt
CCc1ccc(NC(=O)c2ccc(F)c(S(=O)(=O)N(CC)c3ccccc3)c2)cc1	2	-7	2	45*	21	38	-1	-22
CC(C)(C)OC(=O)N1CCN(c2ccc(CNC(=O)c3ccc(Cl)cc3)cc2)CC1	-2	-8	-3	59*	-1	15	2	4
CCOc1ccc(CCNC(=O)c2ccc(CS(=O)Cc3ccc(Cl)cc3)o2)cc1 (stereo not drawn)	-3	10	0	46*	17	28	1	2
Cc1ccc(/C=N/NC(=O)CN2CCN(Cc3ccccc3Cl)CC2)o1	-4	-1	4	25	7	nt	nt	nt
O=C(NCc1ccco1)/C(=C/c1ccc(C(F)(F)F)cc1)c1nc2ccccc2[nH]1	-2	16	-3	-3	1	nt	nt	nt
FC(F)(F)c1cccc(Cn2cnc(NC(=S)NCCc3ccccc3)n2)c1	-4	-21	-3	54*	3	42	0	-17
CN1CCN(C(=O)/C=C\c2ccc(Cl)cc2)CC1	4	-4	-3	88*	-7	66*	2	4
CC(=O)c1ccc(NC(=O)/C=C/c2ccc(C)cc2)cc1	1	-15	2	54*	1	30	2	3
Cc1cc(C)c(C#N)c(SCc2[nH]nc3c2C(c2ccc(F)cc2)C(C#N)=C(N)O3)n1 (stereo not drawn)	-3	14	0	84*	2	57*	1	8
O=C(/C=C/c1cccc(F)c1)Nc1cc(S(=O)(=O)N2CCOCC2)ccc1Cl	-4	5	-1	13	12	nt	nt	nt
COCCNc1nc(-c2ccc(OC)cc2C)c2sc(-c3ccccc3)cc2n1	6	nt	nt	42*	nt	19	-1	-13
CC1(C(=O)Nc2ccc(Cl)c(Cl)c2)CCN1C(=O)CC(c1ccccc1)c1ccccc1 (stereo not drawn)	2	nt	nt	8	nt	nt	nt	nt
CCCOc1ccc(C(=O)N2CCN(Cc3ccc4c(c3)OCO4)CC2)cc1	2	-15	-3	78*	19	54*	-1	-10
COc1cc(NC(=O)Nc2cccn3nc(COCCO)nc23)cc(OC)c1OC	1	nt	nt	-11	nt	nt	nt	nt
Cc1ccc(NC(=O)COC(=O)CCc2ccccc2)cc1S(=O)(=O)N1CCOCC1	-1	14	-1	7	-1	nt	nt	nt
CC(C)(C)S(=O)N1Cc2cc(C(=O)N3CCc4ccccc4C3)nc(-c3cccc(-c4ccncc4)c3)c2[C@H]1CCO (stereo partly drawn)	-7	nt	nt	-5	nt	nt	nt	nt
COc1cccc(/C=C2\C(=O)N(c3cccc(C)c3)C(=O)c3ccccc32)c1	-10	9	0	17	14	nt	nt	nt
CC(C)C[C@H]1CN(CCCC[C@@H]2CNC(=O)C(=O)N2Cc2ccccc2)C(=O)C(=O)N1CCc1ccccc1	2	nt	nt	-1	nt	nt	nt	nt
O=C(NCCc1ccc(Cl)cc1)C1CCN(S(=O)(=O)c2ccc(Br)s2)CC1	-3	3	-5	51*	11	11	-1	-10
CCNC(=O)C1CCCN(C(=O)c2cccc(C#N)c2)CC1 (stereo not drawn)	-7	nt	nt	-3	nt	nt	nt	nt
SMILES	CXCR6 block	APJ antag	APJ agonist	EBI2 antag	CCR6 antag	EBI2 conf	EBI2 agonist	bGal counter
Cc1ccc(-c2nnc(SCC(=O)NNC(=O)COc3ccccc3C)n2C)cc1	0	6	-4	53*	1	9	-1	-4
CC(c1ccccc1)N(CCC(c1ccccc1)C1CCOC(C)(C)C1)C(=O)c1ccco1 (stereo not drawn)	4	-14	2	44*	30	10	2	8
C[C@@H](C(=O)Nc1ccc2ccccc2c1)[C@H]1C[C@]1(C)[C@H](NC(=O)c1cnccn1)c1ccccc1	4	-4	-1	10	2	nt	nt	nt
O=C(/C=C/c1ccc(F)cc1)N1CCN(Cc2ccccc2)CC1	-11	-7	0	93*	1	80*	2	0
Cc1ccc(S(=O)(=O)Nc2ccc3c4c(cccc24)CC3)c(C)c1	-3	-7	-4	2	1	nt	nt	nt
Cc1ccc(-c2nc3cc(N)ccc3o2)cc1	-10	-1	-4	-11	-5	nt	nt	nt
Cn1c(NCCN2CCCC2)nc2cc(-c3ccsc3)sc2c1=O	4	nt	nt	-6	nt	nt	nt	nt
COc1ccc(/C=C/C(=O)c2ccc3c4c(cccc24)CC3)cc1	3	-6	0	56*	2	36	2	4
COc1cccc(Sc2nc(-c3ccccc3)ncc2S(C)(=O)=O)c1	5	-4	-1	14	13	nt	nt	nt
COC(=O)C1CCN(C(=O)COc2ccc(Cl)cc2)CC1	2	7	1	62*	-3	57*	1	10
Cc1ccc(NCC(=O)N2CCN(S(=O)(=O)c3ccccc3)CC2)cc1F	-14	-6	-5	87*	15	48	-1	-9
COC/C=C/C1=CC2=CC(=O)C(C)(OC(=O)c3cnc4ccccc4n3)C(=O)C2=CN1C(CO)CO (stereo not drawn)	-11	-17	8	-26	-4	nt	nt	nt
c1cc(-c2ccsc2)n2cnnc2c1	3	nt	nt	-7	nt	nt	nt	nt
O=C(Nc1cccc(Cl)c1)N1CCN(C/C=C/c2ccccc2)CC1	-8	-7	0	55*	12	41	0	-6
COc1ccccc1CNc1nc(NC(C)C)nc2cc(-c3ccccc3)sc12	3	nt	nt	50*	nt	50*	-2	-8
NNC(=S)Nc1ccc(S(=O)(=O)N2CCOCC2)cc1	-20	-28	2	39	9	nt	nt	nt
COc1ccc(CN2CCC(C(=O)Nc3ccc(Oc4ccccc4)nc3)CC2)cc1F	8	9	3	6	3	nt	nt	nt
COC(=O)c1cc(=O)n(-c2ccccc2)c(=Nc2ccccc2)s1	6	5	1	2	25	nt	nt	nt
COc1ccc(C(=O)CC(=O)C(=O)Nc2ccc(OC)c(Cl)c2)cc1	9	9	-2	-8	15	nt	nt	nt
CCOC(=O)N1CCN(C(=O)c2cc3c(s2)-c2c(C)cccc2OC3)CC1	-4	16	-2	91*	12	87*	1	-6
